# Hits are enriched below; roughly 2.7% of the tested compounds scored in any of these assays.
# p97 ATPase inh – inhibitors of human p97 ATPase | 220,000 compounds, 0.42% hits | P55072 | recombinant p97 ATPase, Kinase-Glo ATP luminescence, 3 h | inhibition, % at 8 µM; in the data active means inhibition above about 15%;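 further: 0% = DMSO vehicle and 100% = wells lacking enzyme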
# TNF death inh – inhibitors of TNF-alpha induced necroptosis in Jurkat FADD-/- cells. Jurkat FADD-/- TNF necroptosis rescue, ATP luminescence, 24 h; 0 = TNF only, 100 = no-TNF cells. activation (protection from cell death), % at 10 µM. 220,000 compounds, 0.068% hits;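 active means activation, meaning protection from cell death, of at least 50% relative to plate controls; inactive means activation below 50%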;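 further: necroptosis triggered by 40 ng/mL TNF-alpha added together with compound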
# Wee1 stabilizer – inhibitors of human Wee1 degradation | P30291 | HeLa Luc-Wee1K328M stability, luciferase luminescence; 100% = proteasome inhibitor MG132 effect | reporter increase, % at 5 µM | 220,000 compounds, 1.2% hits;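 active means activation above the mean of all tested compounds plus 3 SD, set per screening run, cut at about 8.8% in these data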;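 further: cells exposed to compound for 20 h before luminescence read; 0% = DMSO alone and 100% = MG132 at 30 µM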
# L929 necroptosis – blocks zVAD induced death of L929 cells. 220,000 compounds, 0.38% hits. L929 zVAD necroptosis rescue, ATP luminescence, 24 h; with zVAD 60 µM. viability rescue, % at 10 µM;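 active means activation, scaled between plate controls, above about 75%, limit read from the data; inactive means activation under that limit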;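 further: 0% = zVAD with DMSO and 100% = DMSO alone without zVAD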
# M18AAP inhibitor – PfM18AAP enzyme inhibition; recombinant PfM18AAP, H-Glu-NHMec fluorogenic cleavage; inhibition, % at 7.35 µM; 290,000 compounds, 1.2% hits; AID 1822;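 active means inhibition above the campaign mean inhibition over all tested compounds plus 3 SD, cut at about 28% in these data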;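 further: 0% = plate median of test compound wells and 100% = 2 mM ZnCl2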
# RBBP9 inh – blocks human serine hydrolase RBBP9. O75884. recombinant RBBP9, FP-Rh probe fluorescence polarization. inhibition, % at 7.94 µM. 220,000 compounds, 0.2% hits;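 active means inhibition above the campaign mean of all tested compounds plus 3 SD, cut at about 14% in these data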;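 further: plate controls were DMSO wells with RBBP9 for no effect and wells lacking RBBP9 protein for full effect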
# Target sequence (O75884 whole entry, looked up): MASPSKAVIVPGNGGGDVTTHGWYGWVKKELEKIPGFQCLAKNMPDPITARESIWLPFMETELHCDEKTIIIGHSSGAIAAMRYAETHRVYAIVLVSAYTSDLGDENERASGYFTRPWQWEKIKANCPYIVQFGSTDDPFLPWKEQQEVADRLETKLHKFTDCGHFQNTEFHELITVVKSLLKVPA
#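 Measured by: FP readout at 525/598 nm; material: recombinant human RBBP9; also added: Serine-hydrolase probe FP-Rh, 375 nM pre-mixing; medium: Tris buffer pH 8.0, NaCl, Pluronic; replication: one well per compound; doses: one concentration, 7.94 µM nominal, 0.794% DMSO; timing: preincubation 30 min plus labeling 45 min at 25 °C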
# zVAD necrop conf – confirmed blocker of zVAD induced death in L929 cells. L929 zVAD-induced necroptosis rescue, ATP luminescence, 24 h. AID 463117. shares compounds with L929 necroptosis. activation (protection from necroptosis), % at 10 µM. 760 compounds, 16% hits;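 active means mean protection from necroptosis of at least 50% over duplicate tests; inactive means mean protection below 50%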;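 further: 0% = cells with zVAD alone and 100% = vehicle cells without zVAD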
# * marks the source's active call; other numbers are inactive results; . = not tested or not shown.
SMILES,p97 ATPase inh,TNF death inh,Wee1 stabilizer,L929 necroptosis,M18AAP inhibitor,RBBP9 inh,zVAD necrop conf
Cc1csc(NC(=O)CSc2nsc(SCC(=O)Nc3nc(C)cs3)c2C#N)n1,2.3,-6.7,2.6,75.5*,22.2,-4.8,53.4*
CCOC(=O)C1(CCOC)CCN(C(=O)c2ccc(CSC)o2)CC1,.,.,.,.,-1.3,.,.
O=C(Nc1ccc(Cl)c(C(F)(F)F)c1)NC1CC2CCCC(C1)N2Cc1ccccc1 (centres undefined),8.1,-0.1,-1.8,76.3*,-4.2,-4.7,33.4
CC1CCCCC1NC(=O)Cn1nnc(-c2ccc(Cl)cc2)n1 (centres undefined),2.7,-1.0,1.2,78.2*,-1.5,-5.3,3.4
N#Cc1cccc(NC(=O)COc2ccc(-n3ccnc3)cc2)c1,0.5,-2.2,-1.3,77.3*,1.6,-3.9,67.7*
CC(=O)n1nc(-c2ccccc2)nc1NCc1cccs1,0.1,2.1,-4.7,85.8*,-4.9,-6.4,4.9
COC(CNC(=O)c1ccc2c(c1)ncn2-c1cccc(F)c1)OC,0.8,1.2,4.6,75.7*,1.9,-6.2,37.5
CCN(C(=O)Nc1cccc(Cl)c1)c1ccccc1,.,.,.,.,-1.6,.,.
CC(=O)Nc1ccc(/C=N/Nc2nc3ccccc3[nH]2)cc1,4.9,-3.1,-0.7,88.4*,2.8,-5.6,2.1
CCOC(=O)CNC(=O)CSc1nc(N)cc(N)n1,-7.0,-1.3,-1.1,0.3,-8.2,-7.3,.
Cc1ccc(-c2onc3ccc(C=O)cc23)cc1,4.6,-5.0,-0.8,-0.6,-4.2,-6.0,.
S=C(Sc1ccc(Cl)cc1)Sc1ccc(Cl)cc1,7.3,-28.2,1.8,76.2*,0.6,-2.7,1.4
CCC(=O)n1nc(-c2ccc(OC)cc2)nc1NCc1cccs1,1.6,1.9,5.6,76.1*,-0.5,-2.0,0.4
Cc1cc(C)n(-c2cccc3cccnc23)n1,2.0,-1.8,1.3,-1.0,-4.6,-3.3,.
COc1ccccc1NS(=O)(=O)c1cccc(C(=O)N/N=C(\C)c2ccc(-n3ccnc3)cc2)c1,3.1,1.6,1.3,76.2*,30.5*,-3.5,37.8
O=C(NNC(=O)c1ccc2nonc2c1)Nc1ccc(Cl)cc1,9.0,3.9,-3.2,2.2,5.3,-6.0,.
CCOc1ccc(NC(=O)CSc2nnc(CNC(=O)c3cccs3)o2)cc1,.,.,.,.,-0.9,.,.
COc1ccccc1CCNC(=O)Cc1cccs1,-5.1,1.3,-0.4,-0.3,-13.3,-14.6,.
O=C(CN1CCOCC1)Nc1nc2ccc(Br)cc2s1,5.6,4.3,-3.6,77.0*,-0.7,-6.5,15.9
O=C(/C=C/c1cccs1)Nc1cccc(NC(=O)/C=C/c2cccs2)n1,10.1,-1.0,0.9,20.9,0.6,-55.7,.
Cc1cccc(-c2ncc(CN3CCCC(CO)(Cc4ccccc4C)C3)cn2)c1 (centres undefined),0.3,0.8,6.0,0.8,2.5,-2.1,.
Cc1cc(Br)ccc1SCC(=O)OCC(=O)NC(C)c1ccccc1 (centres undefined),0.8,1.1,1.5,0.0,0.0,-3.9,.
COc1ccc(C)cc1NC(=O)CN1C(=O)COc2ccc(S(=O)(=O)N3CCOCC3)cc21,.,.,.,.,-1.3,.,.
Nc1ccccc1C(=O)Nc1nccs1,5.0,8.6,-4.4,91.0*,-0.7,0.4,11.1
O=C(Nc1ccc(-c2noc(COc3ccccc3Cl)n2)cc1)c1ccco1,-4.5,-2.5,3.9,97.9*,-0.7,-14.9,36.0
SMILES,p97 ATPase inh,TNF death inh,Wee1 stabilizer,L929 necroptosis,M18AAP inhibitor,RBBP9 inh,zVAD necrop conf
CCc1cccc2c1NC(=O)C2(O)CC(=O)c1cccs1 (centres undefined),2.0,0.4,-0.9,2.7,-6.5,3.4,.
COc1ccc(-c2nnc(SCc3nc4ccccc4c(=O)[nH]3)o2)cc1,-2.9,-0.8,0.1,73.4,2.5,-3.2,.
CC(C)(C)c1cc(NCc2ccccn2)n2ncc(-c3ccc(Cl)cc3)c2n1,1.6,3.6,1.5,77.3*,-16.0,9.2,1.1
CC(=O)C1=C(C)NC(SCC(=O)Nc2nccs2)=C(C#N)C1c1ccccc1Cl (centres undefined),7.0,14.5,3.6,82.0*,8.2,-10.6,2.7
CCOC(=O)Nc1ccc2c(c1)ncn2C1CCCCC1,5.1,0.6,3.1,83.5*,-2.4,-9.2,16.7
COc1ccccc1-n1cnnc1SCC(=O)Nc1ncc(Cl)cc1Cl,1.8,-3.2,-2.2,-0.2,5.2,-2.0,.
Cc1ncc(CO)c2cc(C(=O)Nc3ccccc3Cl)c(=Nc3cccc(C(N)=O)c3)oc12,.,.,.,.,-6.0,.,.
COc1ccc(C(=O)OCC(=O)NC(=O)NC(C)C)cc1OC,-2.9,-0.1,0.2,77.1*,-3.4,-9.8,1.5
COc1cccc(NS(=O)(=O)c2ccc(C)c(C(=O)N3CCCCC3)c2)c1,.,.,.,.,6.0,.,.
CC(NC(=O)COC(=O)/C=C/c1ccc(Cl)cc1)c1ccccc1 (centres undefined),4.3,3.1,4.8,0.6,-1.4,3.5,.
O=C(NC(=S)Nc1cccc(NC(=O)c2ccc(Cl)cc2Cl)c1)c1cccs1,5.5,-0.7,0.2,77.3*,-5.9,-3.9,34.5
Cc1nnc(N/N=C/c2ccc([N+](=O)[O-])cc2)n1N,3.0,-1.7,5.1,0.0,14.8,-5.0,.
O=C(Cn1nnc(-c2ccc(NC(=O)c3ccccc3F)cc2)n1)NCc1ccc(F)cc1,9.9,2.9,1.6,83.8*,-6.4,2.3,38.4
O=C(Nc1cccnc1)c1cc2cc(Br)ccc2o1,.,.,.,.,1.0,.,.
O=C(CSc1nnc(-c2ccccc2Br)o1)N1CCN(C(=O)c2ccco2)CC1,0.8,-1.0,0.4,86.3*,0.6,-1.9,38.5
CCOC(=O)c1ccc2[nH]c3c(c2c1)CCCC3C(=O)OCC (centres undefined),-0.6,2.8,-2.5,75.3*,-2.2,-4.9,29.3
CC1=NN(c2ccccc2)C(=O)/C1=C\c1cc(C)n(-c2ccccc2)c1C,-3.6,2.8,-1.0,87.8*,-8.2,-7.7,2.3
Cc1nc(N2CCN(C(=O)c3ccco3)CC2)[nH]c(=O)c1C,.,.,.,.,-9.8,.,.
CN1CCN(c2ccccc2NC(=O)c2cc3ccccc3o2)CC1,-1.4,2.6,-2.3,77.6*,-0.2,-9.2,31.1
COc1cccc(OC)c1C(=O)NC(=O)Nc1c(F)cc(F)cc1F,4.8,1.7,1.3,0.5,-0.9,-7.0,.
COc1cc(/C=C/C(=O)c2ccc(NS(=O)(=O)c3ccc(C)cc3)cc2)cc(OC)c1O,10.2,0.7,0.7,102.8*,22.5,2.8,6.4
CCC1CCCCN1C(=O)c1ccc(OC2CCN(C(=O)CCOC)CC2)cc1 (centres undefined),.,.,.,.,8.5,.,.
O=C(CCC1CCN(C(=O)c2ccco2)CC1)NCc1ccc(F)cc1,.,.,.,.,1.4,.,.
O=C(Nc1nccs1)c1ccc(N2C(=O)[C@@H]3[C@H](C2=O)[C@H]2C=C[C@@H]3C2)cc1,5.8,17.2,0.0,79.4*,2.3,-11.5,2.2
COCC(=O)n1nc(-c2ccccc2)nc1NCc1ccccc1,1.9,4.7,7.9,86.3*,-7.7,-7.1,0.6
O=[N+]([O-])c1ccc(/C=N/Nc2ncc(-c3ccccc3)cn2)cc1,5.3,1.4,0.5,78.5*,-0.2,-3.8,1.8
